The values below come from ChEMBL document CHEMBL3286209, “Synthesis and biological activities of novel pleuromutilin derivatives with a substituted thiadiazole moiety as potent drug-resistant bacteria inhibitors” (J Med Chem, 2014).

The subject of data set [1] is Streptococcus agalactiae. The experiment in a line: Antibacterial activity against Streptococcus agalactiae after 48 hrs by agar dilution method. The format is functional. The method, boiled down: (§1)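 Agar dilution per NCCLS on Mueller–Hinton agar; compound in DMSO/water, 2-fold serial dilutions in distilled water, 2 mL dilution mixed into 18 mL hot agar. Clinical isolates from blood slants, adjusted to about 10⁵−10⁶ cfu/mL in 0.90% saline; 10 μL spotted. Incubated 36.5 °C for 48 h; MIC = lowest concentration giving complete growth inhibition. Triplicate runs.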

Data set [2] deals with Staphylococcus aureus. The data set is described as follows: Antibacterial activity against methicillin-resistant Staphylococcus aureus at 320 ug/ml after 24 hrs by Oxford cup assay. As to conditions: read-out: IZ. The format is functional. The method, boiled down:
(§2)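 Oxford cup diffusion using clinical isolates. Inocula are made in 0.9% saline to a McFarland standard and spread on nutrient agar. […] Inhibition zone diameter is measured after 24 h at 37 °C. Run in triplicate.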

Data set [3] relates to Escherichia coli. The data set is described as follows: Antibacterial activity against Escherichia coli at 320 ug/ml after 24 hrs by Oxford cup assay. The class given is functional. As to conditions: read-out: IZ. The gist of the method:
(§3)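 Oxford cup diffusion: saline inoculum set by McFarland standard, spread on nutrient agar plates. […] Inhibition zone measured after 24 h at 37 °C; triplicate.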

Data set [4] is described as follows: Oral bioavailability in Sprague-Dawley rat at 15 mg/kg. The format is ADME, organism-based. As to conditions: in vivo. The method, boiled down:
(§4)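 Male SD rats, 220−250 g, 6−8 weeks old, n = 3, fasted overnight and for 6 h after dosing. Dosed in 5% Tween in water, 5 mg/kg iv or 15 mg/kg po. Serial retrobulbar blood samples into EDTA-K₂ tubes; plasma levels by HPLC. Parameters from mean plasma concentration by noncompartmental analysis.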

Data set [5] is described as follows: Cmax in Sprague-Dawley rat at 15 mg/kg, po. The class given is ADME, organism-based. More on the design: dose 15 mg/kg, route oral. The note with it: in vivo. The gist of the method:
as §4

A short description of data set [6]: Cmax in Sprague-Dawley rat at 5 mg/kg, iv. The class given is ADME, organism-based. More on the design: dose 5 mg/kg, route intravenous. As to conditions: in vivo. The gist of the method:
as §4

Data set [7] can be described thus: Clearance in Sprague-Dawley rat at 15 mg/kg, po. The format is ADME, organism-based. Also noted: dose 15 mg/kg, route oral. The note with it: in vivo. The method, boiled down:
as §4

The nature of data set [8]: Mean residence time in Sprague-Dawley rat at 5 mg/kg, iv. As to conditions: in vivo. Also noted: dose 5 mg/kg, route intravenous. The format is ADME, organism-based. The gist of the method: as §4
Data set [9] in a line: Elimination half life in Sprague-Dawley rat at 15 mg/kg, po. The class given is ADME, organism-based. More on the design: dose 15 mg/kg, route oral. As to conditions: in vivo, read-out: beta t1/2 (converted). The gist of the method:
as §4

Data set [10] in a line: AUC (0 to infinity) in Sprague-Dawley rat at 15 mg/kg, po. As to conditions: plasma. Also noted: time infinity, dose 15 mg/kg, route oral. The class given is ADME, organism-based. The method, boiled down:
as §4

For data set [11], the system named is Escherichia coli. The experiment in a line: Antibacterial activity against Escherichia coli at 160 ug/ml after 24 hrs by Oxford cup assay. The class given is functional. The note with it: read-out: IZ. The method, boiled down:
as §3

Data set [12] is described as follows: Clearance in Sprague-Dawley rat at 5 mg/kg, iv. As to conditions: in vivo. The format is ADME, organism-based. More on the design: dose 5 mg/kg, route intravenous. The method, boiled down: as §4
The nature of data set [13]: Elimination half life in Sprague-Dawley rat at 5 mg/kg, iv. The class given is ADME, organism-based. As to conditions: in vivo, read-out: beta t1/2 (converted). More on the design: dose 5 mg/kg, route intravenous. The gist of the method: as §4
Data set [14] in a line: Mean residence time in Sprague-Dawley rat at 15 mg/kg, po. The class given is ADME, organism-based. More on the design: dose 15 mg/kg, route oral. As to conditions: in vivo. The method, boiled down: as §4
In data set [15] the test system is Staphylococcus aureus. The data set is described as follows: Antibacterial activity against methicillin-resistant Staphylococcus aureus after 48 hrs by agar dilution method. The class given is functional. The gist of the method: (§5)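 Agar dilution per NCCLS using clinical isolates. Compound DMSO/water solutions are 2-fold serially diluted in water, then mixed 1:10 into hot Mueller–Hinton agar. Inocula come from blood slants, adjusted to about 10⁵−10⁶ cfu/mL in 0.90% saline, and spotted at 10 μL. Plates incubated at 36.5 °C for 48 h. MIC is the lowest concentration giving complete growth inhibition. Run in triplicate at pH 7.40.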

Data set [16] can be described thus: Volume of distribution at steady state in Sprague-Dawley rat at 5 mg/kg, iv. The format is ADME, organism-based. Also noted: dose 5 mg/kg, route intravenous. The note with it: in vivo, read-out: Vdss. The method, boiled down: as §4
Data set [17] concerns Streptococcus agalactiae. The data set is described as follows: Antibacterial activity against Streptococcus agalactiae at 160 ug/ml after 24 hrs by Oxford cup assay. The format is functional. The note with it: read-out: IZ. The gist of the method: as §3
The subject of data set [18] is Staphylococcus epidermidis. The experiment in a line: Antibacterial activity against methicillin-resistant Staphylococcus epidermidis after 48 hrs by agar dilution method. The format is functional. The gist of the method: as §5
The next data set relates to Rattus norvegicus. The experiment in a line: Volume of distribution at steady state in Sprague-Dawley rat at 15 mg/kg, po. The class given is ADME, organism-based. As to conditions: in vivo. More on the design: dose 15 mg/kg, route oral. The method, boiled down:
as §4

A short description of data set [19]: Tmax in Sprague-Dawley rat at 15 mg/kg, po. More on the design: dose 15 mg/kg, route oral. The format is ADME, organism-based. As to conditions: in vivo. The method, boiled down: as §4
Data set [20] concerns Escherichia coli. The data set is described as follows: Antibacterial activity against Escherichia coli after 48 hrs by agar dilution method. The class given is functional. The method, boiled down:
as §1

Data set [21] has as its system Staphylococcus epidermidis. The data set is described as follows: Antibacterial activity against methicillin-resistant Staphylococcus epidermidis at 160 ug/ml after 24 hrs by Oxford cup assay. The note with it: read-out: IZ. The class given is functional. The gist of the method: as §2
Data set [22] can be described thus: AUC (0 to infinity) in Sprague-Dawley rat at 5 mg/kg, iv. The format is ADME, organism-based. More on the design: time infinity, dose 5 mg/kg, route intravenous. The note with it: plasma. The method, boiled down:
as §4

Data set [23] can be described thus: Tmax in Sprague-Dawley rat at 5 mg/kg, iv. The class given is ADME, organism-based. Also noted: dose 5 mg/kg, route intravenous. The note with it: in vivo. The method, boiled down: as §4
Data set [24] has as its system Staphylococcus aureus. The data set is described as follows: Antibacterial activity against methicillin-resistant Staphylococcus aureus at 160 ug/ml after 24 hrs by Oxford cup assay. The class given is functional. The note with it: read-out: IZ. The method, boiled down:
as §2

Data set [25] concerns Streptococcus agalactiae. The data set is described as follows: Antibacterial activity against Streptococcus agalactiae at 320 ug/ml after 24 hrs by Oxford cup assay. The class given is functional. As to conditions: read-out: IZ. The method, boiled down: as §3
The subject of data set [26] is Staphylococcus epidermidis. The experiment in a line: Antibacterial activity against methicillin-resistant Staphylococcus epidermidis at 320 ug/ml after 24 hrs by Oxford cup assay. As to conditions: read-out: IZ. The class given is functional. The gist of the method: as §2
Data set [27] in a line: Oral bioavailability in chicken. The class given is ADME, organism-based, Gallus gallus. As to conditions: in vivo.
A short description of data set [28]: Oral bioavailability in duck. The format is ADME, organism-based. As to conditions: anas platyrhynchos, in vivo.

Values after ≈ are worked out from the molar mass of the structure shown.

As to `C=C[C@]1(C)C[C@@H](OC(=O)CSc2nnc(N)s2)[C@]2(C)[C@H](C)CC[C@]3(CCC(=O)[C@H]32)[C@@H](C)[C@@H]1O`, the MIC stood at 0.25 µg/mL (≈ 0.506 µM) with Streptococcus agalactiae [1], 0.5 µg/mL (≈ 1.01 µM) in the data set on Staphylococcus aureus [15], 1 µg/mL (≈ 2.03 µM) in [18] and 8 µg/mL (≈ 16.2 µM) in the data set with Escherichia coli [20]. Also, the zone of inhibition at 320 µg/mL in the data set with Staphylococcus aureus [2] worked out at 15.6 mm; with Escherichia coli [3] it was 14.3 mm; with Streptococcus agalactiae [25] it was 17.3 mm; in [26], 15.2 mm. The molecule further showed a bioavailability in [4] of 35.8%. For the same molecule, the Cmax in data set [5] worked out at 3070 ng/mL; in data set [6], 13600 ng/mL. This molecule also gave a CL/F in data set [7] of 10.2 mL/min/kg. Besides, the results for the MRT in data set [8] and in data set [14] were 2.84 h and 8.42 h, respectively. Besides, the half-life in [9] is 6.07 h; in data set [13], 3.4 h. Besides, the AUC(0-inf) in data set [10] stood at 24600 ng·h/mL; in data set [22] it was 15400 ng·h/mL. The zone of inhibition at 160 µg/mL worked out at 12.4 mm with Escherichia coli [11], 15 mm in the data set on Streptococcus agalactiae [17], 12.8 mm in data set [21] and 13 mm with Staphylococcus aureus [24]. Moreover, the clearance in data set [12] was 5.41 mL/min/kg. Besides, the Vd in data set [16] worked out at 0.92 L/kg. Besides, the Vdss in the data set on Rattus norvegicus was determined as 5.14 L/kg. Also, the time to peak (Tmax) in data set [19] worked out at 0.75 h; in [23], 4.8 min.
For the molecule `C=C[C@]1(C)C[C@@H](OC(=O)CSc2nnc(NC(=O)CN3CCCCC3)s2)[C@]2(C)[C@H](C)CC[C@]3(CCC(=O)[C@H]32)[C@@H](C)[C@@H]1O`, the MIC came out at 0.5 µg/mL (≈ 0.808 µM) with Streptococcus agalactiae [1], 0.5 µg/mL (≈ 0.808 µM) in the data set on Staphylococcus aureus [15], 1 µg/mL (≈ 1.62 µM) in [18] and 16 µg/mL (≈ 25.9 µM) in the data set with Escherichia coli [20]. The zone of inhibition at 320 µg/mL in the data set with Staphylococcus aureus [2] is 18.8 mm; in the data set on Escherichia coli [3] it was 13.3 mm; in the data set on Streptococcus agalactiae [25] it was 17.7 mm; in [26], 17.4 mm. Moreover, the bioavailability in data set [4] is 39.7%. Moreover, the Cmax came to 4650 ng/mL in [5] and 11300 ng/mL in [6]. The CL/F in [7] is 10.4 mL/min/kg. For the same molecule, the values for the MRT in data set [8] and in [14] were 2.88 h and 7.91 h, respectively. Also, the half-life in data set [9] is 5.98 h; in [13], 3.89 h. For the same molecule, the AUC(0-inf) in data set [10] is 24100 ng·h/mL; in [22] it was 14100 ng·h/mL. In addition, the zone of inhibition at 160 µg/mL turned out to be 11.7 mm in the data set on Escherichia coli [11], 13.5 mm in the data set with Streptococcus agalactiae [17], 14.5 mm in [21] and 13.8 mm in the data set with Staphylococcus aureus [24]. Also, in data set [12], the clearance is 5.9 mL/min/kg. Also, the Vd in [16] amounted to 1.02 L/kg. The Vdss in the data set with Rattus norvegicus came out at 4.91 L/kg. The results for the Tmax in data set [19] and in [23] were 0.75 h and 4.8 min, respectively.
Consider `C=C[C@]1(C)C[C@@H](OC(=O)CSC(C)(C)CNC(=O)[C@H](N)C(C)C)[C@]2(C)[C@H](C)CC[C@]3(CCC(=O)[C@H]32)[C@@H](C)[C@@H]1O` [VALNEMULIN], for which the bioavailability was 74% in data set [27] and 36.7% in [28].
